The values that follow come from PMC8089085 (Drug Design, Development and Therapy, 2021).

Where two headings read alike, the source gives them in different places.

The format of data set [1] is in vivo, human. The gist of the method:
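Randomized open-label three-way crossover in healthy subjects: six sequences, five per sequence, ≥7 days washout. SGLT2 inhibitor 25 mg, PPAR-γ agonist 0.5 mg or both given orally once daily for 5 days, fasting ≥8 h. EDTA plasma sampled predose and 0.33–24 h after fifth dose; UPLC-MS/MS, calibration 5.00–1000 ng/mL. Noncompartmental analysis; mixed-effect model giving geometric mean ratios with 90% CI.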

In a further data set the test system is healthy subjects. As to the kind of experiment: Tolerability assessment. Format: in vivo, human. The conditions noted are these: after multiple administrations in healthy subjects. In a few lines:
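Healthy subjects given at least one dose were followed from first administration to study end. Monitoring covered vital signs (systolic and diastolic pressure, pulse rate), physical examinations and adverse events. Events were elicited by nonleading open questioning and individual interviews, and each was judged for relation to the investigational drug.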

The mark [2] stands for this setting: empagliflozin, with vs without lobeglitazone.
Where [3] appears, read: lobeglitazone, with vs without empagliflozin.

On to `OC[C@H]1O[C@@H](c2ccc(Cl)c(Cc3ccc(O[C@H]4CCOC4)cc3)c2)[C@H](O)[C@@H](O)[C@@H]1O` [Empagliflozin], for which, in data set [1] (setting [2]), the “90% CI of AUCtau combination therapy-to-monotherapy ratio” value is given as 0.945–1.133 and the “90% CI of Cmax,ss combination therapy-to-monotherapy ratio” value is 0.956–1.150. For the same molecule, in the data set with healthy subjects, the “other tolerability parameters (laboratory test results, vital signs, physical examination)” value is “no clinically significant findings”.
For the molecule `COc1ccc(Oc2cc(N(C)CCOc3ccc(CC4SC(=O)NC4=O)cc3)ncn2)cc1` (stereo not drawn) [Lobeglitazone], in data set [1] (setting [3]), the “90% CI of AUCtau combination therapy-to-monotherapy ratio” value is on record as 0.851–1.018 and the “90% CI of Cmax,ss combination therapy-to-monotherapy ratio” value is 0.869–0.995. The “other tolerability parameters (laboratory test results, vital signs, physical examination)” value in the data set with healthy subjects is “no clinically significant findings”.
